Legend:
[1] = higher; cited from earlier work
[2] = cited from earlier work
[3] = Population pharmacokinetic analysis; type: in vivo, human
Summary of the method: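 Single-dose intensive plasma sampling to 120 h (B1371001) or 24 h (B1371002), sparse in B1371003; multiple-dose intensive in all. HPLC–MS/MS assay, LLOQ 0.200 ng/mL. SAEM/IMP estimation; proportional residual error on log concentrations; missing covariates imputed as population median.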

[4] = tested on: Hedgehog pathway marker glioma‐associated oncogene homolog 1 (GLI1); details: plasma exposures at doses ≥100 mg QD; cited from earlier work
[5] = healthy subjects; cited from earlier work
[6] = Simulation of steady-state exposure; design: species or system human
[7] = cited from earlier work; remark: listed apart in the source
Ketoconazole = type: in vivo, human; details: glasdegib 200-mg single dose, ketoconazole 400 mg daily, healthy subjects
[8] = cited from earlier work; remark: listed apart in the source
[9] = Healthy volunteer population PK model; type: in vivo, human
Summary of the method: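 Model built from noncancer subjects in studies B1371010 and B1371014 (n = 49; 1937 plasma concentrations). Structure: 2-compartment, first-order absorption and elimination, allometric body-weight scaling. Estimation by FOCEI. Food entered empirically as a linear covariate on ka. Residual error was proportional across all subjects. Intersubject variability is reported as CV (%).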

[10] = cited from earlier work; remark: listed apart in the source
[11] = cited from earlier work; remark: listed apart in the source
[12] = glasdegib 200-mg single dose, ketoconazole 400 mg daily, healthy subjects
[13] = bootstrap median, 1000 resampled data sets
[14] = healthy volunteer model vs final model, higher
[15] = healthy volunteer model, n = 49, FOCEI

Q: Which “Clearance in healthy subjects relative to patients with cancer” value [1] does the source give for Cc1c(C(=O)Nc2ccc(N3C[C@@H](C)O[C@@H](C)C3)nc2)cccc1-c1ccc(OC(F)(F)F)cc1 [sonidegib, Sonidegib] here?
A: 3 fold

Q: Which results are given for CN1CC[C@@H](NC(=O)Nc2ccc(C#N)cc2)C[C@@H]1c1nc2ccccc2[nH]1 [glasdegib, Glasdegib]?
A: Plasma exposures with a strong CYP3A inhibitor [2]: increased; Increase in AUC extrapolated to infinity with ketoconazole vs glasdegib alone [2, 12]: 140%; Increase in maximum plasma concentration with ketoconazole vs glasdegib alone [2, 12]: 40%; Residual error, proportional error, Hematologic ([3]; bootstrap median): 65.7%; Residual error, proportional error, Solid tumors ([3]; bootstrap median): 59.3%; CL/F [3, 13]: 6.23 L/h; Q/F [3, 13]: 1.58 L/h; Vc/F [3, 13]: 3.52 L; Vp/F [3, 13]: 296.04 L; ka [3, 13]: 0.06 hour^–1; θBPBL [3, 13]: –0.004; θCYPmod [3, 13]: –0.18; θCYPstrong [3, 13]: –0.31; θWNCL [3, 13]: 0.41; θsolid on Q/F [3, 13]: –0.69; θsolid on Vp/F [3, 13]: –0.81; Effect of age, sex, race and hepatic function on glasdegib PK parameters ([3]; covariate analysis): not found to be significant covariates; Residual error, proportional error, Hematologic ([3]; final model estimate): 65.8%; Residual error, proportional error, Solid tumors ([3]; final model estimate): 59.5%; Change in CL/F per 1% change in baseline percentage bone marrow blasts ([3]; from population median 38.2%, CL/F decreases as blasts increase): 0.4%; Downregulation of GLI1 [4]: robust and consistent; Effect of high-fat meal or proton pump inhibitors on PK [5]: not affected in a clinically relevant manner; Exposure increase from CL/F reduction ([6]; 10th percentile baseline body weight vs 70 kg): ~1.1 fold; Simulated fold change in steady-state maximum concentration and area under the curve ([6]; 90th percentile baseline body weight): ~0.75; Exposure increase from CL/F reduction ([6]; 90th percentile baseline bone marrow blasts): ~1.1 fold; Increase in area under the curve ([6]; strong CYP3A inhibitors): ~1.4 fold; Plasma exposures with a strong CYP3A4 inducer [7]: decreased; Decrease in CL/F with ketoconazole (Ketoconazole): 58%; Absolute oral bioavailability [8]: 77.12%; Intersubject variability CL/F ([9]; healthy volunteer model): 19.6% (5.8%); Intersubject variability Vc/F ([9]; healthy volunteer model): 11.0% (52.0%); Intersubject variability ka ([9]; healthy volunteer model): 53.4% (10.6%); CL/F in healthy subjects relative to patients with cancer [9, 14]: > 1.6 fold; ka in healthy subjects relative to patients with cancer [9, 14]: over 13 fold; Residual error, proportional error ([9]; healthy volunteer model, all subjects): 58.6%; CL/F [9, 15]: 10.1 (4.1%) L/h; Q/F [9, 15]: 1.92 (11.4%) L/h; Vc/F [9, 15]: 112 (4.1%) L; Vp/F [9, 15]: 53.5 (6.9%) L; ka [9, 15]: 0.79 (8.9%) hour^–1; Intersubject variability Q/F ([9]; healthy volunteer model, FIXED): 3.2% FIXED; Intersubject variability Vp/F ([9]; healthy volunteer model, FIXED): 3.2% FIXED; Dose proportionality of plasma exposure ([10]; 5-600 mg QD, single and multiple daily dosing): dose‐proportional increase in plasma exposure; Maximum tolerated dose (MTD) ([10]; oral, patients): 400 mg QD; Radiolabeled dose recovered in feces (mean) ([11]; 100 mg dose): 41.7%; Radiolabeled dose recovered in urine (mean) ([11]; 100 mg dose): 48.9%; Renal contribution to elimination [11]: around 17%; Unchanged glasdegib recovered in feces ([11]; of the 100 mg dose): 19.5%; Unchanged glasdegib recovered in urine ([11]; of the 100 mg dose): 17.2%
